Experimental data taken from ChEMBL document CHEMBL4261546, “Synthesis of novel pentacyclic triterpene-Neu5Ac2en derivatives and investigation of their in vitro anti-influenza entry activity” (Medchemcomm, 2017).
Activity calls are given as the source filed them. The rule behind the calls is not given here.

Columns and labels:
MDCK [1] = assay: Cytotoxicity against MDCK cells assessed as reduction in cell viability at 100 uM after 40 hrs by CellTiter-Glo assay; format: cell-based, Canis lupus familiaris; conditions: dog
How it was run: (§1)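 Preliminary cytotoxicity screen in MDCK cells at 10 μM and 100 μM. Cells seeded overnight in DMEM with 10% FBS at 37 °C, 5% CO2, then exposed to compound for 40 h. CellTiter-Glo read-out, viability expressed as % of untreated control after background correction. Paclitaxel served as positive control.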

MDCK [2] = assay: Cytotoxicity against MDCK cells assessed as reduction in cell viability at 10 uM after 40 hrs by CellTiter-Glo assay; format: cell-based, Canis lupus familiaris; conditions: dog; how it was run: as §1
[3] = Selectivity index, ratio of CC50 for MDCK cells to IC50 for Influenza A virus (A/WSN/33(H1N1)) infected in MDCK cells; format: toxicity, cell-based; conditions: dog, read-out: Ratio CC50/IC50
How it was run: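 SI = CC50/IC50. CC50 comes from the 40 h CellTiter-Glo viability assay in uninfected MDCK cells. IC50 comes from the 40 h CellTiter-Glo CPE-reduction assay with A/WSN/33 at MOI 0.1.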

Influenza A virus [4] = assay: Antiviral activity against Influenza A virus (A/WSN/33(H1N1)) infected in MDCK cells assessed as reduction in virus-induced cytopathic effect after 40 hrs by CellTiter-Glo assay; format: functional, organism-based; conditions: A/WSN/1933(H1N1)
How it was run: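 MDCK cells grown overnight in DMEM with 10% FBS at 37 °C, 5% CO2. Medium replaced with compound plus A/WSN/33 virus (MOI 0.1) in DMEM with 1% FBS, 2 μg/mL TPCK-trypsin and 1% DMSO final. After 40 h, CellTiter-Glo luminescence read as CPE. IC50 is the mean of ≥3 independent determinations with standard deviations.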

Erythrocyte = assay: Induction of haemagglutination in chicken RBC at 1.5 to 40 uM after 30 mins; format: cell-based, Gallus gallus; conditions: 0.5 h
How it was run: (§2)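 Hemagglutination assay. Freshly prepared 1% v/v chicken RBCs in saline were then added. After 30 min at room temperature, RBC aggregation was scored visually. Anti-HA antibody was the reference.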

[5] = target: Neuraminidase (Influenza A virus (strain A/Wilson-Smith/1933 H1N1) (Influenza A virus(strain A/WS/1933 H1N1))) (UniProt P03470); assay: Inhibition of Influenza A virus (A/WSN/33(H1N1)) NA up to 100 uM using 4-MUNANA as substrate after 30 mins by fluorescence spectrophotometric assay; conditions: Influenza A virus (A/WSN/1933(H1N1))
Sequence of Neuraminidase (Influenza A virus (strain A/Wilson-Smith/1933 H1N1) (Influenza A virus(strain A/WS/1933 H1N1))) (P03470 whole entry): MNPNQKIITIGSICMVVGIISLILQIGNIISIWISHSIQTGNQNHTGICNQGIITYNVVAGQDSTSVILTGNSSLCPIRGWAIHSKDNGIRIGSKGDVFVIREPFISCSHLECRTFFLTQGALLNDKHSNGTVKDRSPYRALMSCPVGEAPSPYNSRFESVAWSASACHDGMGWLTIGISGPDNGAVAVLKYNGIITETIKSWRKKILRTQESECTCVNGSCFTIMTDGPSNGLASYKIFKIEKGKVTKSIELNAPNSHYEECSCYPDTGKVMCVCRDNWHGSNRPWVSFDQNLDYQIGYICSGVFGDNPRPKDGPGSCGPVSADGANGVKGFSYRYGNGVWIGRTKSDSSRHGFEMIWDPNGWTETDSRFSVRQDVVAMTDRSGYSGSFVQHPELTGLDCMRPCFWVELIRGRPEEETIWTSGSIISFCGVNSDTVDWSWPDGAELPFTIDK
How it was run: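 NA activity was measured with A/WSN/33 virus as the enzyme source, mixed with compound and 20 μM MUNANA in 32.5 mM MES (4 mM CaCl2, pH 6.5). Incubated 30 min at 37 °C, then stopped with 34 mM NaOH. Fluorescent product read at ex 360 nm / em 460 nm.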

Influenza A virus [6] = assay: Antiviral activity against Influenza A virus (A/WSN/33(H1N1)) infected in MDCK cells assessed as reduction in virus-induced cytopathic effect up to 100 uM after 40 hrs by microscopic method; format: functional, organism-based; conditions: A/WSN/1933(H1N1)
How it was run: (§3)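 MDCK cultures were set up as in the CPE assay: compound with or without A/WSN/33 infection (MOI 0.1), DMEM with 1% FBS and TPCK-trypsin. At 40 h post-infection, wells carrying compound up to 100 μM were inspected microscopically. Scored features were cell aggregation and detachment from the dish.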

MDCK [7] = assay: Cytotoxicity against MDCK cells assessed as morphological changes up to 100 uM after 40 hrs by microscopic method; format: cell-based, Canis lupus familiaris; conditions: dog; how it was run: as §3
[8] = Cytotoxicity against MDCK cells assessed as reduction in cell viability after 40 hrs by CellTiter-Glo assay; format: cell-based, Canis lupus familiaris; conditions: dog
How it was run: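 MDCK cells seeded in DMEM with 10% FBS and cultured overnight at 37 °C, 5% CO2. Compounds added and incubated 40 h, then CellTiter-Glo viability measured. Viability % = background-corrected signal of treated well divided by control well, ×100. CC50 is the concentration giving 50% cell death.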

[9] = target: Hemagglutinin (Influenza A virus) (UniProt B4URE7); assay: Inhibition of Influenza A virus (A/WSN/33(H1N1)) HA-mediated haemagglutination in chicken RBC at 1.5 to 40 uM after 30 mins; format: cell-based; conditions: Influenza A virus (A/WSN/1933(H1N1)); how it was run: as §2
Sequence of Hemagglutinin (Influenza A virus) (B4URE7 as listed by the source): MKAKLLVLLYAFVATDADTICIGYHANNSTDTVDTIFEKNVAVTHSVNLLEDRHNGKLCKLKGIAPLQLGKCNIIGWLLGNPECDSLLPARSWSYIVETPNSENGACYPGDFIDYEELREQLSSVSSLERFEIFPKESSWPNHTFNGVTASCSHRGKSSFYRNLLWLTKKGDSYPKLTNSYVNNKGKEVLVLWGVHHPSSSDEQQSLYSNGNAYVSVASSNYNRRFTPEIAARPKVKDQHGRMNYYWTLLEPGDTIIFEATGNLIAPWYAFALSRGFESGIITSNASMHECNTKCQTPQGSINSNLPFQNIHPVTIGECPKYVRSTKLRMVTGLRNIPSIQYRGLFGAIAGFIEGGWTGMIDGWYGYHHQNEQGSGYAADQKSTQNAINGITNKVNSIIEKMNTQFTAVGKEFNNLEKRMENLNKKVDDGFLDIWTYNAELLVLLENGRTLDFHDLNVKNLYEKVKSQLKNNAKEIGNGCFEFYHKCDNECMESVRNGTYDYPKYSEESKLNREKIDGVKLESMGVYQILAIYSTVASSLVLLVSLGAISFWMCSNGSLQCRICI

[10] = Inhibition of Influenza virus NA; design: species or system unidentified influenza virus

COC(=O)C1=C[C@H](n2cc(CNC(=O)[C@]34CC[C@@H](C)[C@H](C)[C@H]3C3=CC[C@@H]5[C@@]6(C)CC[C@H](O)C(C)(C)[C@@H]6CC[C@@]5(C)[C@]3(C)CC4)nn2)[C@@H](NC(C)=O)[C@H]([C@H](OC(C)=O)[C@@H](COC(C)=O)OC(C)=O)O1
Activity (MDCK [1]): Toxic | Activity (MDCK [2]): Non-Toxic

COC(=O)C1=C[C@H](NC(=O)[C@]23CCC(C)(C)C[C@H]2C2=CC[C@@H]4[C@@]5(C)CC[C@H](O)C(C)(C)[C@@H]5CC[C@@]4(C)[C@]2(C)CC3)[C@@H](NC(C)=O)[C@H]([C@H](OC(C)=O)[C@@H](COC(C)=O)OC(C)=O)O1
selectivity ratio [3]: 22.7 | Activity (MDCK [2]): Non-Toxic | IC50 (Influenza A virus [4]): 8.3 µM | Activity (Erythrocyte): Non-Toxic | inhibition [5]: inactive | Activity (Influenza A virus [6]): Active | Activity (MDCK [7]): Non-Toxic | CC50 at 40 h [8]: 188 µM | inhibition [9]: Active

COC(=O)C1=C[C@H](NC(=O)[C@]23CC[C@@H](C)[C@H](C)[C@H]2C2=CC[C@@H]4[C@@]5(C)CC[C@H](O)C(C)(C)[C@@H]5CC[C@@]4(C)[C@]2(C)CC3)[C@@H](NC(C)=O)[C@H]([C@H](O)[C@H](O)CO)O1
Activity (MDCK [1]): Toxic | Activity (MDCK [2]): Non-Toxic

C=C(C)[C@@H]1CC[C@]2(C(=O)NCc3cn([C@H]4C=C(C(=O)OC)O[C@@H]([C@H](O)[C@H](O)CO)[C@@H]4NC(C)=O)nn3)CC[C@]3(C)[C@H](CC[C@@H]4[C@@]5(C)CC[C@H](O)C(C)(C)[C@@H]5CC[C@]43C)[C@@H]12
Activity (MDCK [2]): Non-Toxic | IC50 (Influenza A virus [4]): > 100 µM

COC(=O)C1=C[C@H](NC(=O)[C@]23CCC(C)(C)C[C@H]2C2=CC[C@@H]4[C@@]5(C)CC[C@H](O)C(C)(C)[C@@H]5CC[C@@]4(C)[C@]2(C)C[C@H]3O)[C@@H](NC(C)=O)[C@H]([C@H](OC(C)=O)[C@@H](COC(C)=O)OC(C)=O)O1
selectivity ratio [3]: > 32.3 | Activity (MDCK [2]): Non-Toxic | IC50 (Influenza A virus [4]): 15.5 µM | CC50 at 40 h [8]: > 200 µM

C=C(C)[C@@H]1CC[C@]2(C(=O)N[C@H]3C=C(C(=O)OC)O[C@@H]([C@H](OC(C)=O)[C@@H](COC(C)=O)OC(C)=O)[C@@H]3NC(C)=O)CC[C@]3(C)[C@H](CC[C@@H]4[C@@]5(C)CC[C@H](O)C(C)(C)[C@@H]5CC[C@]43C)[C@@H]12
Activity (MDCK [2]): Non-Toxic | IC50 (Influenza A virus [4]): > 100 µM

COC(=O)C1=C[C@H](n2cc(CNC(=O)[C@]34CCC(C)(C)C[C@H]3C3=CC[C@@H]5[C@@]6(C)CC[C@H](O)C(C)(C)[C@@H]6CC[C@@]5(C)[C@]3(C)C[C@H]4O)nn2)[C@@H](NC(C)=O)[C@H]([C@H](O)[C@H](O)CO)O1
selectivity ratio [3]: > 3.6 | Activity (MDCK [2]): Non-Toxic | IC50 (Influenza A virus [4]): 55 µM | CC50 at 40 h [8]: > 200 µM

COC(=O)C1=C[C@@H](n2cc(CNC(=O)[C@]34CC[C@@H](C)[C@H](C)[C@H]3C3=CC[C@@H]5[C@@]6(C)CC[C@H](O)C(C)(C)[C@@H]6CC[C@@]5(C)[C@]3(C)CC4)nn2)[C@@H](NC(C)=O)[C@H]([C@H](O)[C@H](O)CO)O1
Activity (MDCK [1]): Toxic | Activity (MDCK [2]): Non-Toxic | IC50 (Influenza A virus [4]): > 100 µM

COC(=O)C1=C[C@H](NC(=O)[C@]23CC[C@@H](C)[C@H](C)[C@H]2C2=CC[C@@H]4[C@@]5(C)CC[C@H](O)C(C)(C)[C@@H]5CC[C@@]4(C)[C@]2(C)CC3)[C@H](NC(C)=O)[C@H]([C@H](OC(C)=O)[C@@H](COC(C)=O)OC(C)=O)O1
selectivity ratio [3]: 7.1 | Activity (MDCK [1]): Non-Toxic | Activity (MDCK [2]): Non-Toxic | IC50 (Influenza A virus [4]): 19.2 µM | CC50 at 40 h [8]: 136 µM

COC(=O)C1=C[C@H](NC(=O)[C@]23CCC(C)(C)C[C@H]2C2=CC[C@@H]4[C@@]5(C)CC[C@H](O)C(C)(C)[C@@H]5CC[C@@]4(C)[C@]2(C)C[C@H]3O)[C@@H](NC(C)=O)[C@H]([C@H](O)[C@H](O)CO)O1
selectivity ratio [3]: > 4.9 | Activity (MDCK [2]): Non-Toxic | IC50 (Influenza A virus [4]): 40.5 µM | CC50 at 40 h [8]: > 200 µM

C=C(C)[C@@H]1CC[C@]2(C(=O)NCc3cn([C@H]4C=C(C(=O)OC)O[C@@H]([C@H](OC(C)=O)[C@@H](COC(C)=O)OC(C)=O)[C@@H]4NC(C)=O)nn3)CC[C@]3(C)[C@H](CC[C@@H]4[C@@]5(C)CC[C@H](O)C(C)(C)[C@@H]5CC[C@]43C)[C@@H]12
Activity (MDCK [1]): Toxic | Activity (MDCK [2]): Non-Toxic

COC(=O)C1=C[C@H](n2cc(CNC(=O)[C@]34CCC(C)(C)C[C@H]3C3=CC[C@@H]5[C@@]6(C)CC[C@H](O)C(C)(C)[C@@H]6CC[C@@]5(C)[C@]3(C)CC4)nn2)[C@@H](NC(C)=O)[C@H]([C@H](O)[C@H](O)CO)O1
selectivity ratio [3]: > 7.1 | Activity (MDCK [2]): Non-Toxic | IC50 (Influenza A virus [4]): 28.3 µM | CC50 at 40 h [8]: > 200 µM

COc1cc(/C=C/C(=O)CC(=O)/C=C/c2ccc(O)c(OC)c2)ccc1O [CURCUMIN]
selectivity ratio [3]: 7.2 | IC50 (Influenza A virus [4]): 6.7 µM

COC(=O)C1=C[C@H](NC(=O)[C@]23CCC(C)(C)C[C@H]2C2=CC[C@@H]4[C@@]5(C)CC[C@H](O)C(C)(C)[C@@H]5CC[C@@]4(C)[C@]2(C)CC3)[C@@H](NC(C)=O)[C@H]([C@H](O)[C@H](O)CO)O1
Activity (MDCK [1]): Toxic | Activity (MDCK [2]): Non-Toxic

COC(=O)C1=C[C@H](n2cc(CNC(=O)[C@]34CCC(C)(C)C[C@H]3C3=CC[C@@H]5[C@@]6(C)CC[C@H](O)C(C)(C)[C@@H]6CC[C@@]5(C)[C@]3(C)C[C@H]4O)nn2)[C@@H](NC(C)=O)[C@H]([C@H](OC(C)=O)[C@@H](COC(C)=O)OC(C)=O)O1
Activity (MDCK [1]): Toxic | Activity (MDCK [2]): Non-Toxic | IC50 (Influenza A virus [4]): > 100 µM

COC(=O)C1=C[C@H](n2cc(CNC(=O)[C@]34CCC(C)(C)C[C@H]3C3=CC[C@@H]5[C@@]6(C)CC[C@H](O)C(C)(C)[C@@H]6CC[C@@]5(C)[C@]3(C)CC4)nn2)[C@@H](NC(C)=O)[C@H]([C@H](OC(C)=O)[C@@H](COC(C)=O)OC(C)=O)O1
Activity (MDCK [1]): Toxic | Activity (MDCK [2]): Non-Toxic

CC(=O)N[C@H]1[C@H]([C@H](O)[C@H](O)CO)OC(C(=O)O)=C[C@@H]1O [NEU5AC2EN]
Ki [10]: 4 µM

C=C(C)[C@@H]1CC[C@]2(C(=O)N[C@H]3C=C(C(=O)OC)O[C@@H]([C@H](O)[C@H](O)CO)[C@@H]3NC(C)=O)CC[C@]3(C)[C@H](CC[C@@H]4[C@@]5(C)CC[C@H](O)C(C)(C)[C@@H]5CC[C@]43C)[C@@H]12
Activity (MDCK [2]): Non-Toxic | IC50 (Influenza A virus [4]): > 100 µM

COC(=O)C1=C[C@H](n2cc(CNC(=O)[C@]34CC[C@@H](C)[C@H](C)[C@H]3C3=CC[C@@H]5[C@@]6(C)CC[C@H](O)C(C)(C)[C@@H]6CC[C@@]5(C)[C@]3(C)CC4)nn2)[C@@H](NC(C)=O)[C@H]([C@H](O)[C@H](O)CO)O1
Activity (MDCK [1]): Toxic | Activity (MDCK [2]): Non-Toxic | IC50 (Influenza A virus [4]): > 100 µM

COC(=O)C1=C[C@@H](n2cc(CNC(=O)[C@]34CCC(C)(C)C[C@H]3C3=CC[C@@H]5[C@@]6(C)CC[C@H](O)C(C)(C)[C@@H]6CC[C@@]5(C)[C@]3(C)CC4)nn2)[C@@H](NC(C)=O)[C@H]([C@H](O)[C@H](O)CO)O1
Activity (MDCK [2]): Non-Toxic | IC50 (Influenza A virus [4]): > 100 µM
